# Measured values pooled from the literature.
# Each line is one published result; the experiments were not run side by side. pEC50, pIC50: −log10 of the molar value.
Compound,organism,test,system,setting,measurement,value
O=[N+]([O-])C1=Cc2ccccc2OC1c1cccc(Br)c1 (stereo not drawn),Leishmania tropica,parasite growth,THP-1,"72 h, intracellular, amastigote",IC50,171 µg/mL
CNC(=S)NN=Cc1ccc(OC)c(OC)c1,Leishmania tropica,parasite growth,J774.A1,"72 h, intracellular, amastigote",pIC50,3.34
CCOC(=O)C1=C(CN2CCC[C@H]2C(=O)Nc2ccc(B(O)O)cc2)NC(c2nccs2)=N[C@@H]1c1ccc(F)cc1Br,Hepatitis B virus,"viral replication, inhibitor, qPCR",HepDES19,72 h,pEC50,4.48
Fc1ccc(C=NNC(=S)Nc2cccnc2)cc1,Leishmania tropica,parasite growth,J774.A1,"72 h, intracellular, amastigote",pIC50,3.70
Cc1ccc(N=Nc2c(N)nn3c(-c4ccc(Cl)cc4Cl)cc(-c4ccc(OCc5ccccc5)cc4)nc23)cc1,Saccharomyces cerevisiae,"microbial growth, broth dilution",ATCC9763,,MIC,31.3 µg/mL
CCOC(=O)C1=C(CN2CCCC2C(=O)Nc2cccc(B(O)O)c2)NC(c2nccs2)=NC1c1ccc(F)cc1Br (stereo not drawn),Hepatitis B virus,"viral replication, inhibitor, qPCR",HepDES19,72 h,pEC50,6.33
COc1ccc(N=Nc2c(N)nn3c(-c4ccc(C)cc4)cc(-c4ccc(OCc5ccccc5)cc4)nc23)cc1,Saccharomyces cerevisiae,"microbial killing, broth dilution",ATCC9763,,MFC,125 µg/mL
CCOC(=O)C1=C(CN2CCCC2C(=O)Nc2cccc(B3OC(C)(C)C(C)(C)O3)c2)NC(c2nccs2)=NC1c1ccc(F)cc1Br (stereo not drawn),Hepatitis B virus,"viral replication, inhibitor, qPCR",HepDES19,72 h,pEC50,6.43
COc1ccc(C=NNC(=S)Nc2cccnc2)cc1OC,Leishmania tropica,"parasite growth, MTT",,"72 h, promastigote",pIC50,< 3.00
O=[N+]([O-])C1=Cc2ccccc2OC1c1cccc(Cl)c1 (stereo not drawn),Leishmania tropica,parasite growth,THP-1,"72 h, intracellular, amastigote",IC50,151 µg/mL
CCOC(=O)C1=C(CN2CCN(Cc3ccccc3B(O)O)CC2)NC(c2nccs2)=NC1c1ccc(F)cc1Br (stereo not drawn),Hepatitis B virus,"viral replication, inhibitor, qPCR",HepDES19,72 h,pEC50,5.83
Cc1ccc(N=Nc2c(N)nn3c(-c4ccc(C)cc4)cc(-c4ccc(OCc5ccccc5)cc4)nc23)cc1,Saccharomyces cerevisiae,"microbial growth, broth dilution",ATCC9763,,MIC,62.5 µg/mL
Cc1ccc(COc2ccc(C3Oc4ccccc4C=C3[N+](=O)[O-])cc2)cc1 (stereo not drawn),Leishmania tropica,parasite growth,THP-1,"72 h, intracellular, amastigote",IC50,150 µg/mL
C[C@@H]1[C@H](O)[C@@H](C)/C=C/C=C/C=C/C=C/C=C/C=C/C=C/[C@H](O[C@@H]2O[C@H](C)[C@@H](O)[C@H](N)[C@@H]2O)C[C@@H]2O[C@](O)(C[C@@H](O)C[C@@H](O)[C@H](O)CC[C@@H](O)C[C@@H](O)CC(=O)O[C@H]1C)C[C@H](O)[C@H]2C(=O)O,Saccharomyces cerevisiae,"microbial growth, broth dilution",BY4741,48 h,MIC,0.25 µg/mL
O=[N+]([O-])C1=Cc2ccccc2OC1c1ccccc1Br (stereo not drawn),Leishmania tropica,parasite growth,THP-1,"72 h, intracellular, amastigote",IC50,154 µg/mL
OC(Cn1cncn1)(Cn1cncn1)c1ccc(F)cc1F,Saccharomyces cerevisiae,"microbial growth, broth dilution",BY4741,48 h,MIC,4 µg/mL
CC(=O)N1CCN(c2ccc(OCC3COC(Cn4ccnc4)(c4ccc(Cl)cc4Cl)O3)cc2)CC1 (stereo not drawn),Saccharomyces cerevisiae,"microbial killing, broth dilution",ATCC9763,,MFC,15.6 µg/mL
CNC(=S)NN=Cc1ccc(C)cc1,Leishmania tropica,"parasite growth, MTT",,"72 h, promastigote",pIC50,2.98
Cc1ccc(N=Nc2c(N)nn3c(-c4ccco4)cc(-c4ccc(OCc5ccccc5)cc4)nc23)cc1,Saccharomyces cerevisiae,"microbial killing, broth dilution",ATCC9763,,MFC,62.5 µg/mL
O=[N+]([O-])C1=Cc2ccccc2OC1c1ccc(OCc2ccc(Cl)cc2)cc1 (stereo not drawn),Leishmania tropica,parasite growth,THP-1,"72 h, intracellular, amastigote",IC50,142 µg/mL
CCOC(=O)C1=C(CN2CCC(C(=O)Nc3ccc(B(O)O)cc3)C2)NC(c2nccs2)=NC1c1ccc(F)cc1Br (stereo not drawn),Hepatitis B virus,"viral replication, inhibitor, qPCR",HepDES19,72 h,pEC50,6.30
O=[N+]([O-])C1=Cc2ccccc2OC1c1ccccc1Cl (stereo not drawn),Leishmania tropica,parasite growth,THP-1,"72 h, intracellular, amastigote",IC50,164 µg/mL
COc1ccc(N=Nc2c(N)nn3c(-c4ccc(Cl)cc4Cl)cc(-c4ccc(OCc5ccccc5)cc4)nc23)cc1,Saccharomyces cerevisiae,"microbial killing, broth dilution",ATCC9763,,MFC,500 µg/mL
O=[N+]([O-])C1=Cc2ccccc2OC1c1cccc(OCc2ccc(Cl)cc2)c1 (stereo not drawn),Leishmania tropica,parasite growth,THP-1,"72 h, intracellular, amastigote",IC50,149 µg/mL
CCCCN1CN(CC(=O)O)CSC1=S,Leishmania tropica,"parasite growth, MTT",,"48 h, promastigote",pIC50,4.03
S=C(NN=Cc1ccc(Br)cc1)Nc1cccnc1,Leishmania tropica,"parasite growth, MTT",,"72 h, promastigote",pIC50,3.26
CCOC(=O)C1=C(CN2CCC(C(=O)Nc3ccccc3B(O)O)C2)NC(c2nccs2)=NC1c1ccc(F)cc1Br (stereo not drawn),Hepatitis B virus,"viral replication, inhibitor, qPCR",HepDES19,72 h,pEC50,5.71
COc1ccc(C=NNC(=S)Nc2cccnc2)cc1,Leishmania tropica,"parasite growth, MTT",,"72 h, promastigote",pIC50,3.19
COc1ccc(N=Nc2c(N)nn3c(-c4ccco4)cc(-c4ccc(OCc5ccccc5)cc4)nc23)cc1,Saccharomyces cerevisiae,"microbial growth, broth dilution",ATCC9763,,MIC,62.5 µg/mL
CNC(=S)NN=Cc1ccc(Br)cc1,Leishmania tropica,"parasite growth, MTT",,"72 h, promastigote",pIC50,4.03
Cc1ccc(-c2cc(-c3ccc(OCc4ccccc4)cc3)nc3c(N=Nc4ccc(F)cc4)c(N)nn23)cc1,Saccharomyces cerevisiae,"microbial killing, broth dilution",ATCC9763,,MFC,125 µg/mL
C[C@@H]1[C@H](O)[C@@H](C)/C=C/C=C/C=C/C=C/C=C/C=C/C=C/[C@H](O[C@@H]2O[C@H](C)[C@@H](O)[C@H](N)[C@@H]2O)C[C@@H]2O[C@](O)(C[C@@H](O)C[C@@H](O)[C@H](O)CC[C@@H](O)C[C@@H](O)CC(=O)O[C@H]1C)C[C@H](O)[C@H]2C(=O)O,Leishmania tropica,"parasite growth, MTT",,"72 h, promastigote",pIC50,4.75
CCOC(=O)C1=C(CN2CCN(Cc3cccc(B4OC(C)(C)C(C)(C)O4)c3)CC2)NC(c2nccs2)=NC1c1ccc(F)cc1Br (stereo not drawn),Hepatitis B virus,"viral replication, inhibitor, qPCR",HepDES19,72 h,pEC50,5.89
